Reference: ChEMBL document CHEMBL1129996, “1-Aryl-3,5-dihydro-4H-2,3-benzodiazepin-4-ones: novel AMPA receptor antagonists” (J Med Chem, 1997)
“And” between values parts separate entries of the source, which are not always exact repeats. Identical values can stand only once. Blank lines part the entries; values can stand above or below the molecule they belong to.

What was measured:
Mus musculus [1] = assay: Anticonvulsant activity against clonic phase of the audiogenic seizures in DBA / 2 mice 30 min after ip administration at a dose range 33-66 uM/kg; format: functional; details: 0.5 h
Outline: (§1)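 Groups of 10 DBA/2 mice of either sex; drug ip (0.1 mL/10 g) as fresh solution in 50% DMSO/50% saline, 30 min before auditory stimulation (12-16 kHz, 109 dB, 60 s or until tonic extension) under perspex dome after 60 s habituation. Latency and incidence of wild running, clonic and tonic phases scored; ED50 (95% confidence limits) by Litchfield-Wilcoxon.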

[2] = Relative lipophilicity of compound; format: physicochemical; details: reversed-phase TLC, acetone/water 2:1
Outline: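 Reversed-phase TLC type lipophilicity: plates dried 105 °C 1 h, mobile phase acetone:water 2:1, 1 µL of 3 mg/mL CHCl3 solution spotted; five runs with varied positions, mean Rf converted as Rm = log[(1/Rf) - 1].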

Mus musculus [3] = assay: Anticonvulsant activity against tonic phase of the audiogenic seizures in DBA / 2 mice 30 min after ip administration at a dose range 33-66 uM/kg; format: functional; details: 0.5 h; outline: as §1
Mus musculus [4] = organism: Mus musculus; assay: Audiogenic seizures after concomitant treatment with Flumazenil (8.24 uM) in DBA / 2 mice clonic phase; format: functional
Mus musculus [5] = assay: Anticonvulsant activity against clonic phase of the audiogenic seizures in DBA / 2 mice 30 min after ip administration at a dose range 10-100 uM/kg; format: functional; details: 0.5 h; outline: as §1
Mus musculus [6] = organism: Mus musculus; assay: Audiogenic seizures after concomitant treatment with Flumazenil (8.24 uM) in DBA / 2 mice tonic phase; format: functional
Mus musculus [7] = organism: Mus musculus; assay: Audiogenic seizures after concomitant treatment with Flumazenil (24.72 uM) in DBA / 2 mice tonic phase; format: functional
[8] = Motor toxicity in 50% of mice on locomotion assessed by Rotarod test following 30 min ip administration; format: organism-based; details: mouse, in vivo
Outline: (§2)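 Male Swiss mice (20-26 g, 48-54 days), groups of 10, trained on rotarod (3 cm, 8 rpm); tested 30 min after ip dosing. Impairment = failure to stay on for 2 min; TD50 (95% confidence limits) by Litchfield-Wilcoxon.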

Mus musculus [9] = assay: Anticonvulsant activity against the clonic seizures induced by icv injection of AMPA in DBA / 2 mice at a dose range of 10-200 uM / kg (95% confidence limits); format: functional; details: central
Mus musculus [10] = assay: Audiogenic seizures after pretreatment with Aniracetam in DBA / 2 mice clonic phase at a dose range of 10-200 uM/kg; format: functional
Outline: (§3)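 DBA/2 mice pretreated with aniracetam 50 nmol icv 60 min before auditory testing, with ip 2,3-benzodiazepine; audiogenic clonic and tonic phases scored; ED50 by Litchfield-Wilcoxon.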

Mus musculus [11] = organism: Mus musculus; assay: Pentylenetetrazole-induced seizures in Swiss mice after 45 min pretreatment at a dose range 10-150 uM / kg (95% confidence limits); format: functional
Mus musculus [12] = organism: Mus musculus; assay: Audiogenic seizures after concomitant treatment with Flumazenil (24.72 uM) in DBA / 2 mice clonic phase; format: functional
Mus musculus [13] = assay: Anticonvulsant activity against the tonic seizures induced by icv injection of AMPA in DBA / 2 mice at a dose range of 10-200 uM/kg; format: functional; details: central
Mus musculus [14] = assay: Audiogenic seizures after pretreatment with Aniracetam in DBA / 2 mice tonic phase at a dose range of 10-200 uM/kg; format: functional; outline: as §3
Mus musculus [15] = assay: Anticonvulsant activity against tonic phase of the audiogenic seizures in DBA / 2 mice 30 min after ip administration at a dose range 10-100 uM/kg; format: functional; details: 0.5 h; outline: as §1
Mus musculus [16] = assay: Anticonvulsant activity against the maximal electroshock in Swiss mice after 45 minutes pretreatment at a dose range uM/kg; format: functional
Outline: (§4)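 Swiss mice dosed ip in 50% DMSO/50% saline 45 min before ear-clip electroshock (50 mA, 20 ms pulses, 35 Hz, 400 ms). Protection = abolition of tonic hindlimb extension. Usually 4-5 doses with 8-10 mice each; ED50 (95% confidence limits) by Litchfield-Wilcoxon.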

[17] = Therapeutic index it is the ratio between TD50 and ED50 (from the clonic phase of the audiogenic seizures); details: read-out: TI
Outline: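 Therapeutic index computed as rotarod TD50 divided by ED50 for the clonic phase of audiogenic seizures in DBA/2 mice.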

Mus musculus [18] = assay: Anticonvulsant activity against clonic phase of the audiogenic seizures in DBA / 2 mice 30 min after ip administration at a dose range 10-120 uM/kg; format: functional; details: 0.5 h; outline: as §1
Mus musculus [19] = assay: Pentylenetetrazole-induced seizures in Swiss mice after 45 min pretreatment at a dose range 10-150 uM/kg; format: functional
Mus musculus [20] = assay: Anticonvulsant activity against tonic phase of the audiogenic seizures in DBA / 2 mice 30 min after ip administration at a dose range 10-120 uM/kg; format: functional; details: 0.5 h; outline: as §1
Mus musculus [21] = assay: Anticonvulsant activity against the maximal electroshock in Swiss mice after 45 minutes pretreatment at a dose range 10-150 uM/kg; format: functional; outline: as §4
[22] = Motor toxicity in 50% of mice on locomotion assessed by Rotarod test following 30 min ip administration (95% confidence limits); format: organism-based; details: mouse, in vivo; outline: as §2
Mus musculus [23] = assay: Anticonvulsant activity against clonic phase of the audiogenic seizures in DBA / 2 mice 30 min after ip administration at a dose range 10-133 uM/kg; format: functional; details: 0.5 h; outline: as §1
Mus musculus [24] = assay: Anticonvulsant activity against tonic phase of the audiogenic seizures in DBA / 2 mice 30 min after ip administration at a dose range 10-133 uM/kg; format: functional; details: 0.5 h; outline: as §1

SMILES: COc1cc2c(cc1OC)C(c1ccc(Cl)cc1)=NN(C)C(=O)C2
ED50 (Mus musculus [1]): 41.2 µmol/kg and 14.2 mg/kg
Rm [2]: 0.25
ED50 (Mus musculus [3]): 38.6 µmol/kg and 13.3 mg/kg

SMILES: COc1cc2c(cc1OC)C(c1ccc(N)cc1)=NN(C)C(=O)C2
ED50 (Mus musculus [4]): 51.2 µmol/kg
ED50 (Mus musculus [5]): 50.2 µmol/kg and 16.3 mg/kg
ED50 (Mus musculus [6]): 38.5 µmol/kg
ED50 (Mus musculus [7]): 32.2 µmol/kg
TD50 at 0.5 h [8]: 159 µmol/kg
ED50 (Mus musculus [9]): 72.1 µmol/kg
ED50 (Mus musculus [10]): 141 µmol/kg
Rm [2]: -0.374
ED50 (Mus musculus [11]): 70.8 µmol/kg
ED50 (Mus musculus [12]): 45.9 µmol/kg
ED50 (Mus musculus [13]): 62.4 µmol/kg
ED50 (Mus musculus [14]): 112 µmol/kg
ED50 (Mus musculus [15]): 43.7 µmol/kg and 14.2 mg/kg
ED50 (Mus musculus [16]): 57.2 µmol/kg
therapeutic index (TD50/ED50) [17]: 3.2

SMILES: COc1cc2c(cc1OC)C(c1ccc(C#N)cc1)=NN(C(C)=O)C(=O)C2
ED50 (Mus musculus [18]): > 120 µmol/kg and > 44 mg/kg
TD50 at 0.5 h [8]: > 150 µmol/kg
Rm [2]: -0.065
ED50 (Mus musculus [20]): > 120 µmol/kg and > 44 mg/kg

SMILES: COc1cc2c(cc1OC)C(c1ccc(Br)cc1)=NN(C)C(=O)C2
ED50 (Mus musculus [5]): 63 µmol/kg and 24.5 mg/kg
Rm [2]: 0.288
ED50 (Mus musculus [15]): 38 µmol/kg and 14.8 mg/kg

SMILES: COc1cc2c(cc1OC)C(c1ccccc1)=NN(C(C)=O)C(=O)C2
ED50 (Mus musculus [5]): 101 µmol/kg and 33.3 mg/kg
TD50 at 0.5 h [8]: 181 µmol/kg
Rm [2]: -0.052
ED50 (Mus musculus [15]): 72.1 µmol/kg and 24.4 mg/kg
therapeutic index (TD50/ED50) [17]: 1.8

Continued, in another order:

Rm [2]: 0.11
SMILES: COc1cc2c(cc1OC)C(c1ccc([N+](=O)[O-])cc1)=NN(C)C(=O)C2
ED50 (Mus musculus [18]): > 120 µmol/kg and > 44 mg/kg
TD50 at 0.5 h [8]: > 150 µmol/kg
ED50 (Mus musculus [19]): > 150 µmol/kg
ED50 (Mus musculus [20]): > 120 µmol/kg and > 44 mg/kg
ED50 (Mus musculus [21]): > 150 µmol/kg

Rm [2]: -0.14
SMILES: COc1cc2c(cc1OC)C(c1cccc([N+](=O)[O-])c1)=NNC(=O)C2
ED50 (Mus musculus [18]): > 120 µmol/kg and > 44 mg/kg
TD50 at 0.5 h [8]: > 150 µmol/kg
ED50 (Mus musculus [19]): > 150 µmol/kg
ED50 (Mus musculus [20]): > 120 µmol/kg and > 44 mg/kg
ED50 (Mus musculus [21]): > 150 µmol/kg

Rm [2]: -0.096
SMILES: COc1cc2c(cc1OC)C(c1ccc([N+](=O)[O-])cc1)=NNC(=O)C2
ED50 (Mus musculus [18]): > 120 µmol/kg and > 44 mg/kg
TD50 at 0.5 h [22]: > 150 µmol/kg
ED50 (Mus musculus [11]): > 150 µmol/kg
ED50 (Mus musculus [20]): > 120 µmol/kg and > 44 mg/kg
ED50 (Mus musculus [21]): > 150 µmol/kg

Rm [2]: -0.218
SMILES: COc1cc2c(cc1OC)C(c1ccc(C#N)cc1)=NNC(=O)C2
ED50 (Mus musculus [18]): > 120 µmol/kg and > 44 mg/kg
TD50 at 0.5 h [8]: > 150 µmol/kg
ED50 (Mus musculus [19]): > 150 µmol/kg
ED50 (Mus musculus [20]): > 120 µmol/kg and > 44 mg/kg
ED50 (Mus musculus [21]): > 150 µmol/kg

Rm [2]: 0.052
SMILES: COc1cc2c(cc1OC)C(c1ccc(Br)cc1)=NNC(=O)C2
TD50 at 0.5 h [8]: 226 µmol/kg
ED50 (Mus musculus [23]): 110 µmol/kg and 41.2 mg/kg
ED50 (Mus musculus [19]): > 150 µmol/kg
ED50 (Mus musculus [24]): 82.5 µmol/kg and 30.7 mg/kg
ED50 (Mus musculus [21]): 123 µmol/kg
therapeutic index (TD50/ED50) [17]: 2
